Measurements gathered from unrelated publications.
Each line is one published result; the experiments were not run side by side.
EGFR del746-750: Epidermal growth factor receptor (EGFR, Homo sapiens, UniProt P00533, del746-750)
EGFR L861Q: Epidermal growth factor receptor (EGFR, Homo sapiens, UniProt P00533, L861Q)
EGFR del747-752/P753S: Epidermal growth factor receptor (EGFR, Homo sapiens, UniProt P00533, del747-752/P753S)
EGFR L858R/T790M: Epidermal growth factor receptor (EGFR, Homo sapiens, UniProt P00533, L858R/T790M)
EGFR G719S: Epidermal growth factor receptor (EGFR, Homo sapiens, UniProt P00533, G719S)
EGFR del752-759: Epidermal growth factor receptor (EGFR, Homo sapiens, UniProt P00533, del752-759)
EGFR: Epidermal growth factor receptor (EGFR, Homo sapiens, UniProt P00533)
EGFR L858R: Epidermal growth factor receptor (EGFR, Homo sapiens, UniProt P00533, L858R)
EGFR T790M: Epidermal growth factor receptor (EGFR, Homo sapiens, UniProt P00533, T790M)

| SMILES | target | test | setting | remaining binding |
| --- | --- | --- | --- | --- |
| CCN1CCN(Cc2ccc(C(=O)Nc3ccc(C)c(Oc4ccc5c(c4)CC(=O)N5)c3)cc2C(F)(F)F)CC1 | EGFR del746-750 | binding, competition with immobilised ligand | 1 µM | 99% |
| CC(=O)N1CCC(c2ccc(C(=O)NC(=N)N)cc2C(F)(F)F)CC1 | EGFR L861Q | cell-free assay, competition with immobilised ligand | 1 µM | 91% |
| O=C(NCCCN1CCOCC1)c1ccc(Nc2ncc(Cl)c(-c3ccc(Cl)s3)n2)cc1 | EGFR del747-752/P753S | binding, competition with immobilised ligand | 1 µM | 98% |
| O=C(NC[C@@H]1[C@H]2CN(C(=O)OCc3cc(C(F)(F)F)cc(C(F)(F)F)c3)C[C@@H]12)c1ccc2[nH]nnc2c1 | EGFR L858R/T790M | cell-free assay, competition with immobilised ligand | 1 µM | 80% |
| COc1ccnn2ncc(-c3ccnc(N(C)C)n3)c12 | EGFR G719S | binding | 1 µM | 96% |
| O=C(c1ccc(Nc2nccc(-c3cc4ccccc4s3)n2)cc1)N1CCC(N2CCCC2)CC1 | EGFR del752-759 | binding, competition with immobilised ligand | 1 µM | 93% |
| CC(C)CC(=O)N1CCc2nc(-c3ccc(Br)cc3)nc(N(C)Cc3ccccc3)c2C1 | EGFR del746-750 | cell-free assay, competition with immobilised ligand | 0.1 µM | 100% |
| COc1cnc(Nc2cccc(S(N)(=O)=O)c2)nc1N1CCN(c2ccccc2)C(=O)C1 | EGFR | binding, competition with immobilised ligand | 1 µM | 100% |
| C[C@H]1CCN(c2nccc(-c3cnn4ncccc34)n2)C1 | EGFR L858R | binding | 1 µM | 100% |
| O=C(c1ccc(Nc2ncc(Cl)c(-c3ccc(Cl)s3)n2)cc1)N1CCC(N2CCCC2)CC1 | EGFR | binding, competition with immobilised ligand | 1 µM | 86% |
| C[C@@H]1CN(c2cc(-c3nn(C)c4ccc(OC5(C)CC5)cc34)ncn2)C[C@H](C)O1 | EGFR L858R | cell-free assay, competition with immobilised ligand | 1 µM | 95% |
| CNC(=O)[C@@H]1CC[C@@H](n2c(-c3ccc4cnccc4c3)nc3ccc(C(=O)NCc4cccc(C(N)=O)c4)cc32)C1 | EGFR T790M | binding, competition with immobilised ligand | 1 µM | 72% |
| O=C(NCCCN1CCOCC1)c1ccc(Nc2nccc(-c3cc4ccccc4s3)n2)cc1 | EGFR L861Q | binding, competition with immobilised ligand | 1 µM | 99% |
| O=C(NCC1CCOCC1)c1n[nH]cc1NC(=O)c1c(F)cccc1F | EGFR L858R/T790M | binding, competition with immobilised ligand | 1 µM | 97% |
| F[C@@H]1CCN(c2nccc(-c3cnn4ncccc34)n2)C1 | EGFR L858R | binding | 1 µM | 89% |
| COc1cnc(Nc2cccc(S(N)(=O)=O)c2)nc1N1CCN(c2ccccc2)CC1 | EGFR G719S | binding, competition with immobilised ligand | 1 µM | 100% |
| CN(C)c1nccc(-c2cnc3ncccn23)n1 | EGFR G719S | binding | 1 µM | 84% |
| O=C(Nc1c[nH]nc1C(=O)NC1CCNCC1)c1cc(F)cc(F)c1 | Epidermal growth factor receptor (EGFR, Homo sapiens, UniProt P00533, G719C) | binding, competition with immobilised ligand | 1 µM | 100% |
| COc1cc(-c2cn(C3CCc4ccccc4N(CC(F)(F)F)C3=O)nn2)ccc1-n1ccc(C)n1 (centres unmarked) | EGFR T790M | cell-free assay, competition with immobilised ligand | 1 µM | 59% |
| Nc1ncc2c(n1)-c1c([nH]c3ccc(C#CC4CC4)cc13)CCCC2 | EGFR del746-750 | binding, competition with immobilised ligand | 1 µM | 72% |
| O=C(c1ccc(Nc2ncc(Cl)c(-c3cc4ccccc4s3)n2)cc1)N1CCC(N2CCCC2)CC1 | EGFR L858R | binding, competition with immobilised ligand | 1 µM | 81% |
| CCS(=O)(=O)c1cc2cc(C[C@](O)(CC(C)(C)c3ccc(F)cc3C(N)=O)C(F)(F)F)[nH]c2cn1 | EGFR T790M | cell-free assay, competition with immobilised ligand | 1 µM | 78% |
| Cc1cnc(Nc2ccc(C(=O)N3CCC(N4CCCC4)CC3)cc2)nc1-c1cc2ccccc2s1 | EGFR del746-750 | binding, competition with immobilised ligand | 1 µM | 100% |
| CC1CCCN1c1nccc(-c2cnn3ncccc23)n1 (centres unmarked) | EGFR T790M | binding | 1 µM | 100% |
| C[C@@]1(Cc2ccc(C#N)cc2)C(=O)N(c2cc(Cl)cc(Cl)c2)c2ncc(C(=O)NC3(c4nc(C5CCC5)no4)CC3)n21 | EGFR del747-752/P753S | cell-free assay, competition with immobilised ligand | 1 µM | 58% |
| c1cnn2ncc(-c3ccnc(N4CCC45COC5)n3)c2c1 | EGFR G719S | binding | 1 µM | 100% |
| c1cncc(-c2cccc(Nc3nccc(NC4CCCCC4)n3)c2)c1 | EGFR | binding, competition with immobilised ligand | 10 µM | 56% |
| CN(c1ccnc(CNc2nc(Nc3ccc4c(c3)CC(=O)N4)ncc2C(F)(F)F)n1)S(C)(=O)=O | EGFR del752-759 | cell-free assay, competition with immobilised ligand | 1 µM | 76% |
| CN(C)c1ncc(F)c(-c2cnn3ncccc23)n1 | EGFR | binding | 1 µM | 82% |
